Assay results as given in ChEMBL document CHEMBL1148741, “Synthesis and SAR investigations for novel melanin-concentrating hormone 1 receptor (MCH1) antagonists part 2: A hybrid strategy combining key fragments of HTS hits” (J Med Chem, 2007).
Calls of active or inactive are those of the source. The rule behind the calls is not given here.

Key:
[1] = molecular target: T1, Melanin-concentrating hormone receptor 1 (Rattus norvegicus, UniProt P97639); test: Displacement of [3H]T-226296 from rat recombinant MCH1 receptor
T1 sequence (P97639 whole entry): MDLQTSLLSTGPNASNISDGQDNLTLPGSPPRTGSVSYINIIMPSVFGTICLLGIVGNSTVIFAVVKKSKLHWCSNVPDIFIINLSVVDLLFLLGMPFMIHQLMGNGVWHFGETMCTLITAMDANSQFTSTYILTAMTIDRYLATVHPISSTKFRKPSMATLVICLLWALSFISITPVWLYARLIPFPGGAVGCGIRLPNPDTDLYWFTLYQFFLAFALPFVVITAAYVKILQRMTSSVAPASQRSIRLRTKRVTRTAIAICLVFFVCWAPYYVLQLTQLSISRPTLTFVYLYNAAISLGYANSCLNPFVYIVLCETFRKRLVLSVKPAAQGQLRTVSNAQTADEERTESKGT

[2] = molecular target: T1, Melanin-concentrating hormone receptor 1; test: Antagonist activity at rat MCH1 receptor expressed in HEK293 cells by FLIPR calcium mobility assay; format: functional, cell-based
D(2) dopamine receptor = D(2) dopamine receptor (Homo sapiens, UniProt P14416); test: Displacement of [3H]spiperone from human recombinant dopamine D2 receptor
Sequence of D(2) dopamine receptor (P14416 whole entry): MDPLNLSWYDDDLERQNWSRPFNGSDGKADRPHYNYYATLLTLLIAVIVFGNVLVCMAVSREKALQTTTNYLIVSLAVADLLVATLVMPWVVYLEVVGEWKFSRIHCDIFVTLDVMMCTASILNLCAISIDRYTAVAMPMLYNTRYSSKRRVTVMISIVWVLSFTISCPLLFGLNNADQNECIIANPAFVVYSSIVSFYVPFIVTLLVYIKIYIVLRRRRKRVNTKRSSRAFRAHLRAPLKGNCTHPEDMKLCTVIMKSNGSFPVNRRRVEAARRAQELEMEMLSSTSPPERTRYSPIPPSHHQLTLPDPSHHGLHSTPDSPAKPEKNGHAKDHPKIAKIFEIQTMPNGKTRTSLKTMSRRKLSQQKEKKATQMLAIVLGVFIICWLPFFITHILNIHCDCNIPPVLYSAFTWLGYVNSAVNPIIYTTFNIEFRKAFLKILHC

[3] = molecular target: T2, Alpha-1A adrenergic receptor (Homo sapiens, UniProt P35348); test: Displacement of [125I]HEAT from human recombinant adrenergic alpha-1A receptor
T2 sequence (P35348 whole entry): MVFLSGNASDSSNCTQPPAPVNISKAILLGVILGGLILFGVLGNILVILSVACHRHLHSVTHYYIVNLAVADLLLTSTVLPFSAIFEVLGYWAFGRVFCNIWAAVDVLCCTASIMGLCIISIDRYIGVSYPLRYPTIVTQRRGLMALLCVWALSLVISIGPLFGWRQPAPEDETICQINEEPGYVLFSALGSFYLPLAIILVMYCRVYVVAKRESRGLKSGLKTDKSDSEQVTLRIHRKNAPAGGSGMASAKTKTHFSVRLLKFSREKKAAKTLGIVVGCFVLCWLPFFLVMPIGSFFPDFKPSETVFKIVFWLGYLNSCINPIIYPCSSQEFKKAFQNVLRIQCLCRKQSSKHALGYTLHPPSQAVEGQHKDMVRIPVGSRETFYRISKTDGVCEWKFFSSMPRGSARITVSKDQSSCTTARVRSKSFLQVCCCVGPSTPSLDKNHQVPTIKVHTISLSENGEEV

Rattus norvegicus [4] = test: Inhibition of MCH-stimulated water intake in rat at 1 mg/kg, po; format: functional, organism-based; design: dose 1 mg/kg
[5] = Ratio of drug level in brain to plasma in rat at 10 mg/kg, po; format: ADME, organism-based; design: dose 10 mg/kg, route oral
In short: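 Rats received a single oral dose in a study separate from the main PK study. Brain and plasma concentrations were measured 4 h after dosing (n = 2), and the ratio was taken as brain level over plasma level. The limit of quantitation was 2 ng/mL for plasma and 2 ng/g for brain.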

[6] = Volume of distribution at steady state in rat; format: ADME, organism-based; settings: in vivo, read-out: Vss
[7] = Blood clearance in rat at 2 mg/kg, po and 1 mg/kg iv; format: ADME, organism-based; settings: whole blood
[8] = Half life in rat at 2 mg/kg, po and 1 mg/kg iv; format: ADME, organism-based; settings: in vivo
Rattus norvegicus [9] = test: Inhibition of MCH-stimulated water intake in rat at 2.5 mg/kg, po; format: functional, organism-based; design: dose 2.5 mg/kg
[10] = Bioavailability in rat at 2 mg/kg, po and 1 mg/kg iv; format: ADME, organism-based; settings: in vivo
[11] = Plasma clearance in rat at 2 mg/kg, po and 1 mg/kg iv; format: ADME, organism-based
[12] = Drug level in brain at 10 mg/kg, po after 4 hrs; format: ADME, organism-based; design: dose 10 mg/kg, route oral; settings: rat, read-out: Drug uptake
In short: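 Separate rat experiment: single 10 mg/kg oral dose, brain and plasma exposures measured 4 h after dosing (n = 2); brain level expressed in ng/g, also as brain/plasma ratio.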

Rattus norvegicus [13] = test: Anxiolytic activity in rat assessed as social interaction time at 0.3 mg/kg, po after 1 hr relative to control
Rattus norvegicus [14] = test: Inhibition of MCH-stimulated water intake in rat at 10 mg/kg, po; format: functional, organism-based; design: dose 10 mg/kg

Compound: CC(=O)Nc1cccc(C2CCN(CCCC(=O)c3ccc(Oc4ccccc4)cc3)CC2)c1
- Ki [1]: 490 nM
- IC50 [2]: > 10000 nM

Compound: CC(C)C(=O)Nc1cccc(C2CCN(CCCC(=O)c3ccc(Cl)cc3)CC2)c1
- Ki [1]: 5 nM
- Ki (D(2) dopamine receptor): 610 nM
- IC50 [2]: 72 nM

Compound: COc1ccc(Oc2cccc(CN3CCC(c4cccc(NC(=O)C(C)C)c4)CC3)c2)cc1
- Ki (D(2) dopamine receptor): 1000 nM

Compound: CC(=O)Nc1cccc(C2CCN(CCCC(=O)c3ccc(Cl)cc3)CC2)c1
- Ki [1]: 70 nM
- Ki (D(2) dopamine receptor): 1400 nM
- IC50 [2]: 570 nM

Compound: O=C(CCCN1CCC(O)(c2ccc(Cl)cc2)CC1)c1ccc(Cl)cc1 [CHLOROHALOPERIDOL]
- Ki [1]: 350 nM
- Ki (D(2) dopamine receptor): 190 nM
- Ki [3]: 150 nM

Compound: CC(C)C(=O)Nc1cccc(C2CCN(Cc3cccc(Oc4ccc(Cl)cc4)c3)CC2)c1
- Ki [1]: 23 nM
- IC50 [2]: 2000 nM

Compound: CC(C)C(=O)Nc1cccc(C2CCN(Cc3cccc(Oc4ccc(C(C)(C)C)cc4)c3)CC2)c1
- Ki [1]: 540 nM

Compound: COCC1=C(C(=O)OC)[C@H](c2ccc(F)c(F)c2)N(C(=O)NCCCN2CCC(c3cccc(NC(C)=O)c3)CC2)C(=O)N1 [SNAP-7941]
- Ki (D(2) dopamine receptor): 2800 nM
- Ki [3]: 40 nM

Compound: Cc1ccc(Oc2cccc(CN3CCC(c4cccc(NC(=O)C(C)C)c4)CC3)c2)cc1
- Ki (D(2) dopamine receptor): 1300 nM

Compound: Cc1ccc(NC(=O)C(C)C)cc1C1CCN(Cc2ccc(Oc3ccc(F)c(F)c3)cc2)CC1
- Activity (Rattus norvegicus [4]): Active
- Kp [5]: 2.3
- Vd [6]: 29 L/kg
- clearance [7]: 55 mL/min/kg
- half-life [8]: 312 min
- Activity (Rattus norvegicus [9]): Active
- bioavailability [10]: 59%
- Ki (D(2) dopamine receptor): 7400 nM
- clearance [11]: 70 mL/min/kg
- IC50 [2]: 230 nM
- concentration at 4 h [12]: 184 ng/g
- Ki [3]: 180 nM
- Time (Rattus norvegicus [13]): 81 s
- Activity (Rattus norvegicus [14]): Active

Compound: CC(C)C(=O)Nc1cccc(C2CCN(Cc3cccc(Oc4ccc(Cl)c(Cl)c4)c3)CC2)c1
- Ki [1]: 18 nM
- IC50 [2]: 2600 nM

Compound: CC(C)C(=O)Nc1cccc(C2CCN(Cc3ccc(Oc4ccc(Cl)c(Cl)c4)cc3)CC2)c1
- Ki [1]: 8.2 nM
- Ki (D(2) dopamine receptor): 2900 nM
- IC50 [2]: 710 nM
- Ki [3]: 34000 nM

Compound: CC(C)C(=O)Nc1cccc(C2CCN(Cc3ccc(Oc4ccc(F)c(F)c4)cc3)CC2)c1
- Ki (D(2) dopamine receptor): 470 nM
- Ki [3]: 200 nM

Compound: CC(C)C(=O)Nc1cccc(C2CCN(Cc3cccc(Oc4cccc(C(F)(F)F)c4)c3)CC2)c1
- IC50 [2]: 5400 nM

Compound: CC(C)C(=O)Nc1cccc(C2CCN(Cc3ccc(Oc4ccc(Cl)cc4)cc3)CC2)c1
- Ki [1]: 5.3 nM
- Ki (D(2) dopamine receptor): 110 nM
- IC50 [2]: 350 nM

Compound: Cc1ccc(C2CCN(Cc3ccc(Oc4ccc(F)c(F)c4)cc3)CC2)cc1NC(=O)C(C)C
- Ki [1]: 27 nM
- Ki (D(2) dopamine receptor): 400 nM
- IC50 [2]: 360 nM
- Ki [3]: 1010 nM

Compound: O=C(CCCN1CCC(c2cccc(NC(=O)C3CCCCC3)c2)CC1)c1ccc(Cl)cc1
- Ki [1]: 200 nM

Compound: CC(C)C(=O)Nc1cccc(C2CCN(Cc3ccc(Oc4ccccc4)cc3)CC2)c1
- Ki [1]: 10 nM
- Ki (D(2) dopamine receptor): 120 nM
- IC50 [2]: 320 nM

Compound: O=C(Cc1ccccc1)Nc1cccc(C2CCN(CCCC(=O)c3ccc(Cl)cc3)CC2)c1
- Ki (D(2) dopamine receptor): 780 nM

Compound: CC(=O)Nc1cccc(C2CCN(CCCC(=O)c3ccccc3)CC2)c1
- Ki [1]: 350 nM
- IC50 [2]: 2700 nM

Compound: COc1ccc(Oc2ccc(CN3CCC(c4cccc(NC(=O)C(C)C)c4)CC3)cc2)cc1
- Ki (D(2) dopamine receptor): 1400 nM
- IC50 [2]: 720 nM

Compound: CC(=O)Nc1cccc(C2CCN(CCCC(=O)c3ccc(C)cc3)CC2)c1
- IC50 [2]: 2400 nM

Compound: CC(C)C(=O)Nc1cccc(C2CCN(Cc3cccc(Oc4cc(Cl)cc(Cl)c4)c3)CC2)c1
- Ki [1]: 140 nM
- IC50 [2]: 1400 nM

Compound: CC(=O)Nc1cccc(C2CCN(CCCC(=O)c3ccc(C)c(C)c3)CC2)c1
- Ki [1]: 100 nM
- IC50 [2]: 1300 nM
